# Screens deposited in PubChem by several laboratories.
# PAFAH1B3 FP inh: PAFAH1B3 enzyme inhibitors, primary screen, biochemical, fluorescence polarization, human; Platelet-activating factor acetylhydrolase IB subunit alpha1 (Homo sapiens), Q15102; recombinant PAFAH1B3, FP-rhodamine probe; inhibition, % at 3.39 µM; hit rate 0.28% among 340,000; AID 492972, 2010;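 active = inhibition above the screen-wide average of all tested compounds plus 3 SD, cut at about 25% in these data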;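 also: 0% = enzyme with DMSO only and 100% = wells lacking PAFAH1B3 protein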
# Target sequence (Q15102 whole entry, looked up): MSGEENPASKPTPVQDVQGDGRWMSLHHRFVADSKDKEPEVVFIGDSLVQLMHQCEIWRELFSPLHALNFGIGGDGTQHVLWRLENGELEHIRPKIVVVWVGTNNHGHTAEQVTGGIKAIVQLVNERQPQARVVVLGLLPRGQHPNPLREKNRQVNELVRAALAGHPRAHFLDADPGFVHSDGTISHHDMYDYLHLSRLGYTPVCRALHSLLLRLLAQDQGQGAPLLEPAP
# PAFAH2 FP inh: PAFAH2 enzyme inhibitors, primary screen, biochemical, fluorescence polarization, human; Platelet-activating factor acetylhydrolase 2, cytoplasmic (Homo sapiens), Q99487; recombinant PAFAH2, FP-rhodamine activity probe; inhibition, % at 3.39 µM; hit rate 0.99% among 340,000;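 active = inhibition above the mean over all tested compounds plus 3 SD, cut at about 30% in these data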;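 also: inhibitors block probe labeling of enzyme so polarization drops; 0% = enzyme with DMSO and 100% = wells lacking PAFAH2 protein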
# pPAFAH inh: pPAFAH enzyme inhibitors, primary screen, biochemical, fluorescence polarization, human; Platelet-activating factor acetylhydrolase (Homo sapiens), Q13093; AID 463082, 2010; hit rate 1.5% among 330,000; recombinant pPAFAH, FP-rhodamine probe fluorescence polarization; inhibition, % at 3.39 µM;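 active = inhibition above the mean inhibition across the screen plus 3 SD, cut at about 25% in these data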;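 also: inhibitors block binding of the rhodamine activity-based probe so polarization drops; 0% = enzyme with DMSO and 100% = wells lacking pPAFAH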
# UCH37 DUB inh: inhibitors of human UCH37 deubiquitinase, primary screen, biochemical, Ub-AMC cleavage, fluorescence; hit rate 0.33% among 330,000; inhibition, % (no concentration beside the values); purified proteasome/UCH37; AID 588478, 2011;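 active = mean inhibition over replicate wells above about 20%, limit read from the data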;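 also: 0% = compound-free wells with enzyme and 100% = wells lacking proteasome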
# Target sequence (Q9Y5K5 whole entry, looked up): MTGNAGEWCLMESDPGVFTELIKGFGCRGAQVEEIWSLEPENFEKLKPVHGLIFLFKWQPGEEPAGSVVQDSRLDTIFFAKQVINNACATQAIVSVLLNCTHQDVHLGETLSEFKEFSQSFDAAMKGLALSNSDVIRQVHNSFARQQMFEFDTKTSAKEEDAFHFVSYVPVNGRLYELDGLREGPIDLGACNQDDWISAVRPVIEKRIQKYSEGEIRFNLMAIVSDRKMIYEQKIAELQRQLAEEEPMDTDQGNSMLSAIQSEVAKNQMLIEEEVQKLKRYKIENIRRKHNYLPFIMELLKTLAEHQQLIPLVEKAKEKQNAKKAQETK
#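 system = Proteasome-associated human UCH37 deubiquitinase | amount = 0.15 nM proteasome as dispensed | medium = pH 7.4 Tris-HCl (50 mM) with ovalbumin, ATP-MgCl2, DTT | incubation = 30 min preincubation with enzyme, 25 min cleavage at room temperature | detection = AMC fluorescence 355/460 nm | read-out basis = percent inhibition | controls = no-proteasome and no-compound wells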
# PAFAH1B2 inh: PAFAH1B2 enzyme inhibitors, primary screen, biochemical, fluorescence polarization, human; AID 492953, 2010; inhibition, % at 3.39 µM; hit rate 1.2% among 340,000; recombinant PAFAH1B2, FP-rhodamine activity probe;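 active = inhibition above the mean of all tested compounds plus 3 SD, cut at about 24% in these data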;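 also: 0% = enzyme with DMSO and 100% = wells lacking PAFAH1B2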
# NR3A LBD binder: binders of NR3A ligand-binding domain, primary screen, biophysical, differential scanning fluorimetry, uHTS; Glutamate receptor ionotropic, NMDA 3A (GRIN3A) ligand-binding domain; NR3A LBD differential scanning fluorimetry, Tm shift; 0% = protein alone, 100% = glycine-bound protein; Tm shift relative to glycine control, % at 25 µM; hit rate 2.5% among 340,000; AID 1259313, 2017;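 active = melting temperature shift of at least 10% of the positive control shift, at one fixed dose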
# The depositor's hits bear a star; i = inactive; nt = not tested or not shown. Shown are actives, neighbours in structure and some others; about 4.8% of the full set was active somewhere.
SMILES,PAFAH1B3 FP inh,PAFAH2 FP inh,pPAFAH inh,UCH37 DUB inh,PAFAH1B2 inh,NR3A LBD binder
C/C(=N/NS(=O)(=O)c1ccc(C)cc1)c1cccc(NC(=O)c2cccc(Cl)c2)c1,2,1,11,nt,-2,14*
COc1cc(C=NNC(=O)NC2CCCCC2)ccc1O,nt,nt,nt,3,nt,nt
CCc1ccc(C(=O)/C=C2\Sc3ccccc3NC2=O)cc1,5,36*,17,4,4,-16
COc1ccc(C(=O)Nc2ccccc2C(=O)NN=Cc2ccccn2)cc1OC,nt,nt,nt,3,nt,nt
OC[C@@H]1[C@@H](c2ccc(Cl)cc2)C(c2cccc(Cl)c2)=NN1c1ccccc1,6,-2,6,i,-2,31*
Cc1ccc(NC(=O)Nc2ccc(Cl)cn2)cc1,15,3,nt,4,-3,-14
CN(C)S(=O)(=O)N1CCC(Oc2cccc(C(=O)NCCC3=CCCCC3)c2)CC1,7,4,4,22*,5,-1
COc1ccc(CCN=C(N)NS(=O)(=O)c2ccccc2)cc1,-2,8,2,1,1,0
CC(NCCS(=O)(=O)c1ccc(Cl)cc1)c1cccc(Cl)c1 (centres undefined),13,7,6,0,24*,0
NS(=O)(=O)c1ccc(NC(=O)C2(c3ccccc3)CCCC2)cc1,10,0,0,2,27*,-2
CCn1c(CSc2nccn2C)nc2cc(C(=O)O)ccc21,15,25,25,-1,30*,2
FC(F)(F)c1cccc(NC(=S)NNC(=S)Nc2ccc(Cl)cc2)c1,nt,nt,6,nt,nt,nt
CC1=NNC(=O)C1CC(=O)NN=Cc1ccncc1 (centres undefined),nt,nt,nt,-1,nt,nt
O=C(COC(=O)c1ccc([N+](=O)[O-])o1)NCc1ccccc1,4,18,6,9,3,-2
Cc1ccc(SCC(=O)OCC(=O)NCCc2ccccc2)cc1C,12,0,30*,0,12,1
Cn1c(=O)c2c(nc(NCC3CCCO3)n2Cc2ccccc2)n(C)c1=O (centres undefined),-1,-5,0,26*,-2,-1
Cc1ccc(C(=O)CSC2=C(C#N)C(c3ccco3)CC(=O)N2)c(C)c1 (centres undefined),15,11,28*,5,8,-4
Cn1ncc(Cl)c1C(=O)NC(=S)Nc1sc2c(c1C#N)CCCCC2,15,0,-4,2,14,13*
Nc1nc(SCC(=O)N2CCCC2)[nH]c(=O)c1-c1ccccc1,2,-4,4,4,-3,1
Cc1ccc(SCc2[nH]nc3c2C(c2ccco2)C(C#N)=C(N)O3)cc1 (centres undefined),14,7,7,1,34*,2
CCN1CCN(c2cc(C)c3cc(NC(=O)c4cc(OC)cc(OC)c4)ccc3n2)CC1,-1,-3,29*,6,3,1
CC(C)(C)c1cc(C(=S)N2CCN(CCO)CC2)cc(C(C)(C)C)c1O,1,-3,3,6,10,11*
COc1ccc(-n2cccc2/C=C2\C(=N)N3N=C(C(C)C)SC3=NC2=O)cc1,1,11,5,0,8,-9
O=C(N/N=C/c1c[nH]c2ccccc12)c1ccc(O)c(O)c1,15,14,9,nt,25*,28*
Cc1cc(C(=O)Nc2ccc(S(=O)(=O)N3CCOCC3)cc2)ccc1[N+](=O)[O-],9,-2,-1,4,3,30*
SMILES,PAFAH1B3 FP inh,PAFAH2 FP inh,pPAFAH inh,UCH37 DUB inh,PAFAH1B2 inh,NR3A LBD binder
Cc1ccc(S(=O)(=O)N2[C@@H](c3ccc(Br)cc3)C(C(=O)O)=CC[C@H]2c2ccc3c(c2)OCO3)cc1,7,-2,7,2,72*,2
COc1ccc(C(=O)c2sc3nc(C)cc(-c4cccs4)c3c2N)cc1,-1,0,nt,-13,4,1
O=C(NNC(=O)c1cc2cc(OC(F)(F)F)ccc2[nH]1)c1cccc(C(F)(F)F)c1,-1,-4,9,4,-1,23*
COc1ccc(NC(=O)C2Cc3cccc(OC)c3OC2=NO)cc1 (centres undefined),nt,nt,nt,1,nt,nt
CCOc1cc(C=NO)ccc1OCc1ccc([N+](=O)[O-])cc1,nt,nt,nt,3,nt,nt
COc1ccc(CCNC(=O)COC(=O)/C=C/c2cccs2)cc1,5,23,10,4,-4,0
COc1cc(/C=N/NC(=O)c2cc3ccccc3[nH]2)ccc1O,14,-7,12,nt,17,34*
Oc1[nH]c2ccc(Br)cc2c1N=Nc1ccc(F)cc1,-2,10,1,3,-1,30*
O=C(NN=Cc1cc(Br)cc(Br)c1O)c1ccncc1,nt,nt,nt,-1,nt,nt
O=C1NC(c2ccc(O)cc2)Nc2ccccc21 (centres undefined),7,1,-3,-299,1,-4
O=C(NCCO)Nc1ccc2nc(-c3ccco3)c(-c3ccco3)nc2c1,nt,nt,72*,nt,nt,nt
C#CCN1C(=O)S/C(=C\c2ccc(-c3ccc(C(=O)O)cc3C)o2)C1=O,3,6,31*,5,5,-1
Cc1cccc(C=NNC(=O)c2ccc(Br)cc2)c1,nt,nt,nt,-1,nt,nt
Cc1ccc(NC(=S)NCCc2c[nH]c3ccccc23)c(C)c1,9,3,4,3,9,12*
NS(=O)(=O)c1ccc(CNS(=O)(=O)c2ccc(Cl)nc2)cc1,8,-1,2,4,4,1
CCCC(=O)Nc1nc(C)c(-c2csc(Nc3cc(OC)ccc3OC)n2)s1,15,7,29*,-4,12,0
CCN(C(=O)COc1cc(=O)n(C)c2ccccc12)c1cccc(Cl)c1,-6,0,23,1,1,2
N#CC1=CN(Cc2ccccc2)C=C(C=NNc2ccccc2)C1,nt,nt,nt,-10,nt,nt
O=C(Cc1cccc2ccccc12)NCC1CCCO1 (centres undefined),8,-2,7,3,4,13*
